Measurements published in ChEMBL document CHEMBL1155468, “Syntheses and evaluation of anticonvulsant profile and teratogenicity of novel amide derivatives of branched aliphatic carboxylic acids with 4-aminobenzensulfonamide” (J Med Chem, 2010).
Calls of active or inactive are those of the source. The calls are words filed in the database; no cut-off is given here.

Assays:
Mus musculus [1] = experiment: Anticonvulsant activity in CF1 albino mouse assessed as inhibition of subcutaneous pentylenetetrazole-induced seizures at 30 mg/kg, ip after 0.5 hrs; format: functional, organism-based; set-up: dose 30 mg/kg
Procedure, shortened: (§1)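 Adult male CF no. 1 albino mice (18-25 g) dosed ip with compound suspended in 0.5% methylcellulose (0.01 mL/g). Convulsant: pentylenetetrazol dissolved in 0.9% saline as a 0.85% solution for mice, given subcutaneously.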

Mus musculus [2] = experiment: Anticonvulsant activity in CF1 albino mouse assessed as inhibition of subcutaneous pentylenetetrazole-induced seizures at 100 mg/kg, ip after 0.5 hrs; format: functional, organism-based; set-up: dose 100 mg/kg; procedure, shortened: as §1
Mus musculus [3] = experiment: Anticonvulsant activity in CF1 albino mouse assessed as inhibition of subcutaneous pentylenetetrazole-induced seizures at 300 mg/kg, ip after 0.5 hrs; format: functional, organism-based; set-up: dose 300 mg/kg; procedure, shortened: as §1
Mus musculus [4] = experiment: Anticonvulsant activity in CF1 albino mouse assessed as inhibition of subcutaneous pentylenetetrazole-induced seizures at 30 mg/kg, ip after 4 hrs; format: functional, organism-based; set-up: dose 30 mg/kg; procedure, shortened: as §1
Mus musculus [5] = experiment: Anticonvulsant activity in CF1 albino mouse assessed as inhibition of subcutaneous pentylenetetrazole-induced seizures at 100 mg/kg, ip after 4 hrs; format: functional, organism-based; set-up: dose 100 mg/kg; procedure, shortened: as §1
Mus musculus [6] = experiment: Teratogenic effect in SWV mouse assessed as resorptions at 511 mg/kg, ip administered on morning of day 8 of gestation; format: toxicity, organism-based; set-up: dose 511 mg/kg, route intraperitoneal; conditions: in vivo
Procedure, shortened: (§2)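 SWV inbred mice: two-month-old nulligravid females mated overnight with males and checked for vaginal plugs next morning; gestation onset taken as 10 p.m. the previous night. On gestation day 8.5 each dam got one ip injection, 0.55–2.7 mmol/kg, in 25% aqueous Cremophor EL (vehicle controls dosed alike), 10 μL/g body weight. Litters and implants tallied; resorptions and live fetuses reported as counts with percentages.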

Mus musculus [7] = experiment: Teratogenic effect in SWV mouse assessed as resorptions at 310 mg/kg, ip administered on morning of day 8 of gestation; format: toxicity, organism-based; set-up: dose 310 mg/kg, route intraperitoneal; conditions: in vivo; procedure, shortened: as §2
Mus musculus [8] = experiment: Teratogenic effect in SWV mouse assessed as resorptions at 156 mg/kg, ip administered on morning of day 8 of gestation; format: toxicity, organism-based; set-up: dose 156 mg/kg, route intraperitoneal; conditions: in vivo; procedure, shortened: as §2
Mus musculus [9] = experiment: Teratogenic effect in SWV mouse assessed as fetuses with neural tube deffects at 310 mg/kg, ip administered on morning of day 8 of gestation; format: toxicity, organism-based; set-up: dose 310 mg/kg, route intraperitoneal; conditions: in vivo
Procedure, shortened: (§3)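 Two-month-old nulligravid SWV females were mated overnight and checked for vaginal plugs the next morning; gestation onset was set at 10 p.m. the previous night. On gestation day 8.5, each dam received a single ip injection (0.55-2.7 mmol/kg range) or vehicle (25% aqueous Cremophor EL) at 10 μL/g body weight. Litters were scored for implants, resorptions, live and dead fetuses, and fetuses with neural tube defects.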

Mus musculus [10] = experiment: Teratogenic effect in SWV mouse assessed as fetuses with neural tube deffects at 156 mg/kg, ip administered on morning of day 8 of gestation; format: toxicity, organism-based; set-up: dose 156 mg/kg, route intraperitoneal; conditions: in vivo; procedure, shortened: as §3
Mus musculus [11] = experiment: Teratogenic effect in SWV mouse assessed as live fetuses at 511 mg/kg, ip administered on morning of day 8 of gestation; format: toxicity, organism-based; set-up: dose 511 mg/kg, route intraperitoneal; conditions: in vivo; procedure, shortened: as §2
Mus musculus [12] = experiment: Teratogenic effect in SWV mouse assessed as live fetuses at 310 mg/kg, ip administered on morning of day 8 of gestation; format: toxicity, organism-based; set-up: dose 310 mg/kg, route intraperitoneal; conditions: in vivo; procedure, shortened: as §3
Mus musculus [13] = experiment: Teratogenic effect in SWV mouse assessed as live fetuses at 156 mg/kg, ip administered on morning of day 8 of gestation; format: toxicity, organism-based; set-up: dose 156 mg/kg, route intraperitoneal; conditions: in vivo; procedure, shortened: as §3
Mus musculus [14] = experiment: Anticonvulsant activity in CF1 albino mouse assessed as inhibition of maximal electroshock-induced seizures at 30 mg/kg, ip after 0.5 hrs; format: functional, organism-based; set-up: dose 30 mg/kg
Procedure, shortened: (§4)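 Test compounds suspended in 0.5% methylcellulose and given ip to adult male CF no. 1 albino mice (18-25 g) at 0.01 mL/g body weight before maximal electroshock challenge.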

Mus musculus [15] = experiment: Anticonvulsant activity in CF1 albino mouse assessed as inhibition of maximal electroshock-induced seizures at 100 mg/kg, ip after 0.5 hrs; format: functional, organism-based; set-up: dose 100 mg/kg; procedure, shortened: as §4
Mus musculus [16] = experiment: Anticonvulsant activity in CF1 albino mouse assessed as inhibition of maximal electroshock-induced seizures at 300 mg/kg, ip after 0.5 hrs; format: functional, organism-based; set-up: dose 300 mg/kg; procedure, shortened: as §4
Mus musculus [17] = experiment: Anticonvulsant activity in CF1 albino mouse assessed as inhibition of maximal electroshock-induced seizures at 30 mg/kg, ip after 4 hrs; format: functional, organism-based; set-up: dose 30 mg/kg; procedure, shortened: as §4
Mus musculus [18] = experiment: Anticonvulsant activity in CF1 albino mouse assessed as inhibition of maximal electroshock-induced seizures at 300 mg/kg, ip after 4 hrs; format: functional, organism-based; set-up: dose 300 mg/kg; procedure, shortened: as §4
Mus musculus [19] = experiment: Anticonvulsant activity in CF1 albino mouse assessed as inhibition of subcutaneous pentylenetetrazole-induced seizures at 300 mg/kg, ip after 4 hrs; format: functional, organism-based; set-up: dose 300 mg/kg; procedure, shortened: as §1
Mus musculus [20] = experiment: Neurotoxicity in CF1 albino mouse assessed as motor impairment at 30 mg/kg, ip after 0.5 hrs; format: toxicity, organism-based; set-up: dose 30 mg/kg, route intraperitoneal; conditions: in vivo
Mus musculus [21] = experiment: Neurotoxicity in CF1 albino mouse assessed as motor impairment at 100 mg/kg, ip after 0.5 hrs; format: toxicity, organism-based; set-up: dose 100 mg/kg, route intraperitoneal; conditions: in vivo
Mus musculus [22] = experiment: Neurotoxicity in CF1 albino mouse assessed as motor impairment at 300 mg/kg, ip after 0.5 hrs; format: toxicity, organism-based; set-up: dose 300 mg/kg, route intraperitoneal; conditions: in vivo
Mus musculus [23] = experiment: Neurotoxicity in CF1 albino mouse assessed as motor impairment at 30 mg/kg, ip after 4 hrs; format: toxicity, organism-based; set-up: dose 30 mg/kg, route intraperitoneal; conditions: in vivo
Mus musculus [24] = experiment: Neurotoxicity in CF1 albino mouse assessed as motor impairment at 100 mg/kg, ip after 4 hrs; format: toxicity, organism-based; set-up: dose 100 mg/kg, route intraperitoneal; conditions: in vivo
Mus musculus [25] = experiment: Neurotoxicity in CF1 albino mouse assessed as motor impairment at 300 mg/kg, ip after 4 hrs; format: toxicity, organism-based; set-up: dose 300 mg/kg, route intraperitoneal; conditions: in vivo
Rattus norvegicus [26] = species: Rattus norvegicus; experiment: Protective index, ratio of TD50 for rat to ED50 for maximal electroshock-induced rat seizure model
Rattus norvegicus [27] = experiment: Neurotoxicity in Sprague-Dawley rat assessed as motor impairment at 30 mg/kg, po after 0.25 to 4 hrs; conditions: in vivo
Rattus norvegicus [28] = experiment: Anticonvulsant activity in po dosed rat assessed as inhibition of maximal electroshock-induced seizures
[29] = Teratogenic effect in SWV mouse assessed as dead fetuses at 91 mg/kg, ip administered on morning of day 8 of gestation; conditions: in vivo
[30] = Teratogenic effect in SWV mouse assessed as dead fetuses at 522 mg/kg, ip administered on morning of day 8 of gestation; conditions: in vivo, read-out: Ratio TD50/ED50
Mus musculus [31] = experiment: Teratogenic effect in SWV mouse assessed as fetuses with neural tube deffects at 282 mg/kg, ip administered on morning of day 8 of gestation; format: toxicity, organism-based; set-up: dose 282 mg/kg, route intraperitoneal; conditions: in vivo; procedure, shortened: as §3
Mus musculus [32] = experiment: Teratogenic effect in SWV mouse assessed as resorptions at 282 mg/kg, ip administered on morning of day 8 of gestation; format: toxicity, organism-based; set-up: dose 282 mg/kg, route intraperitoneal; conditions: in vivo; procedure, shortened: as §2
Mus musculus [33] = experiment: Teratogenic effect in SWV mouse assessed as resorptions at 141 mg/kg, ip administered on morning of day 8 of gestation; format: toxicity, organism-based; set-up: dose 141 mg/kg, route intraperitoneal; conditions: in vivo; procedure, shortened: as §2
Mus musculus [34] = experiment: Teratogenic effect in SWV mouse assessed as fetuses with neural tube deffects at 141 mg/kg, ip administered on morning of day 8 of gestation; format: toxicity, organism-based; set-up: dose 141 mg/kg, route intraperitoneal; conditions: in vivo; procedure, shortened: as §3
Mus musculus [35] = experiment: Teratogenic effect in SWV mouse assessed as live fetuses at 282 mg/kg, ip administered on morning of day 8 of gestation; format: toxicity, organism-based; set-up: dose 282 mg/kg, route intraperitoneal; conditions: in vivo; procedure, shortened: as §3
Mus musculus [36] = experiment: Teratogenic effect in SWV mouse assessed as live fetuses at 141 mg/kg, ip administered on morning of day 8 of gestation; format: toxicity, organism-based; set-up: dose 141 mg/kg, route intraperitoneal; conditions: in vivo; procedure, shortened: as §3
Rattus norvegicus [37] = experiment: Anticonvulsant activity in Sprague-Dawley rat assessed as inhibition of maximal electroshock-induced seizures at 30 mg/kg, po after 4 hrs
Rattus norvegicus [38] = experiment: Anticonvulsant activity in Sprague-Dawley rat assessed as inhibition of maximal electroshock-induced seizures at 30 mg/kg, po after 30 mins
Rattus norvegicus [39] = experiment: Anticonvulsant activity in Sprague-Dawley rat assessed as inhibition of maximal electroshock-induced seizures at 30 mg/kg, po after 15 mins

SMILES | Activity (Mus musculus [1]) | Activity (Mus musculus [2]) | Activity (Mus musculus [3]) | Activity (Mus musculus [4]) | Activity (Mus musculus [5]) | Activity (Mus musculus [14]) | Activity (Mus musculus [16]) | Activity (Mus musculus [17]) | Activity (Mus musculus [18]) | Activity (Mus musculus [19]) | Activity (Mus musculus [20]) | Activity (Mus musculus [23]) | Activity (Mus musculus [24]) | Activity (Mus musculus [25]) | ED50 (Rattus norvegicus [28]) [mg/kg] | also measured
CCCC(CC)C(=O)Nc1ccc(S(N)(=O)=O)cc1 (centres undefined) | inactive | inactive | inactive | inactive | inactive | inactive | inactive | inactive | Active | inactive | Non-toxic | Non-toxic | Non-toxic | Non-toxic | 11.6 | Activity (Mus musculus [6]): 98.5%; Activity (Mus musculus [7]): 72%; Activity (Mus musculus [8]): 15.7%; Activity (Mus musculus [9]): 13.3%; Activity (Mus musculus [10]): 1%; Activity (Mus musculus [11]): 1.5%; Activity (Mus musculus [12]): 28%; Activity (Mus musculus [13]): 84.3%; Activity (Mus musculus [15]): inactive; Activity (Mus musculus [21]): Non-toxic; Activity (Mus musculus [22]): Non-toxic; Ratio TD50/ED50 (Rattus norvegicus [26]): >43.1; Activity (Rattus norvegicus [27]): Non-toxic; ED50 [29]: 11.6 mg/kg; selectivity ratio [30]: 43.1
CC(C)(C)C(=O)Nc1ccc(S(N)(=O)=O)cc1 | inactive | inactive | inactive | inactive | inactive | inactive | Active | inactive | Active | inactive | Non-toxic | Non-toxic | Non-toxic | Non-toxic | 42.2 | Activity (Mus musculus [31]): 2.7%; Activity (Mus musculus [32]): 8.9%; Activity (Mus musculus [33]): 7.5%; Activity (Mus musculus [34]): 3.7%; Activity (Mus musculus [35]): 91.1%; Activity (Mus musculus [36]): 93.3%; Activity (Rattus norvegicus [37]): Active; Activity (Rattus norvegicus [38]): inactive; Activity (Rattus norvegicus [39]): inactive
